# Assay results taken from paper PMC4079331 (Journal of Medicinal Chemistry, 2014).
# Columns and labels:
# CLL patient cells = test: In vitro activity against CLL patient cells, summary statements over cell lines; format: cell-based, human; settings: for in vitro activity against CLL patient cells: result in words
# Method in brief: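 Primary CLL cells from consented patients, cultured in RPMI with 10% FBS and test compound at designated concentrations for 48 h (37 °C, 5% CO2). Viability is the DiOC6+/PI− fraction relative to untreated or vehicle control. EC50 and SE come from dose–response curves.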
# [1] = Phase I metabolism in mouse microsomes; format: in vitro ADME; settings: 1 h incubation, 100 μM, NADPH
# Method in brief: (§1)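 Mouse or human microsomes (5 mg/mL protein final) in 0.1 M sodium phosphate pH 7.4 with 100 μM test compound (DMSO <1%), preincubated 5 min at 37 °C. Started with 1 mM NADPH and run 60 min at 37 °C. Stopped with MeOH and centrifuged; supernatant analysed by LCMS. Controls: zero time, no NADPH, boiled microsomes, and 7-ethoxycoumarin as CYP substrate.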
# [2] = Phase I metabolism in human microsomes; format: in vitro ADME; settings: 1 h incubation, 100 μM, NADPH
# Method in brief: as §1
# [3] = test system: CLL2 (CLL patient cell line); test: In vitro cytotoxicity against primary CLL patient cells CLL2; format: cell-based, human; settings: for EC50: read-out: antitumor EC50 CLL2, Table 3, SE ±0.01 μM
# [4] = test system: CLL1 (CLL patient cell line); test: In vitro cytotoxicity against primary CLL patient cells CLL1; format: cell-based, human; settings: read-out: antitumor EC50 CLL1; Table 3; SE ±0.01 μM
# [5] = test system: JVM-2 (ATCC leukemia cell line); test: In vitro cytotoxicity against JVM-2; format: cell-based; settings: read-out: antitumor EC50 JVM-2; Table 3; SE ±0.01 μM
# HeLa cell line = test: HeLa cell viability by the MTT method; format: cell-based; settings: read-out: antitumor EC50 HeLa; Table 3; SE ±0.01 μM
# [6] = Phase II glucuronidation in human S9 fractions; format: in vitro ADME
# [7] = test system: KB nasopharyngeal tumor cells; settings: in vitro cultured cells; from the literature, reference not given; cited from earlier work
# CLL = settings: read-out: EC50 against CLL; p53-independent activity; cited from earlier work
# [8] = Nonspecific protein binding, from recovery out of plasma and serum; format: in vitro ADME; settings: result in words
# Method in brief: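 Test compound at 50 μM final (1% DMSO) in pooled female BALB/c mouse plasma or serum, or in human AB serum, incubated at 37 °C with gentle agitation. Aliquots taken at 0, 0.5, 1, 2, 8, 18 and 24 h were precipitated with CH3CN and centrifuged at 3000g for 10 min; supernatants were quantified by LCMS. Run in triplicate.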
# [9] = Phase II glucuronidation in mouse S9 fractions; format: in vitro ADME
# [10] = Stability in mouse plasma; format: in vitro ADME; settings: female, BALB/c, mouse plasma (pooled)
# Method in brief: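 Test compound at 50 μM final (1% DMSO) in pooled plasma from female BALB/c mice or human AB serum. Incubated at 37 °C with gentle agitation. Samples taken at 0, 0.5, 1, 2, 8, 18 and 24 h. Proteins precipitated with CH3CN, vortexed and centrifuged (3000g, 10 min, room temperature); supernatant analysed by LCMS. Run in triplicate.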
compound,measurement,setting,value
"CN1C(=O)N[C@H]2[C@@H]3NC(=O)c4ccc(C#N)n4[C@@H]3C[C@]21O [1n, 13-Debromo-13-cyano-agelastatin A]",in vitro activity against CLL patient cells,CLL patient cells,nanomolar
"CCOc1ccc2ccc(=O)oc2c1 [7-ethoxycoumarin, reference compound]","metabolism by cytochrome P450 enzymes, recovery from supernatant (LCMS)",[1],metabolized
same,"metabolism by cytochrome P450 enzymes, recovery from supernatant (LCMS)",[2],metabolized
O-Methyl-agelastatin A [4b],EC50,[3],28.8 µM
same,EC50,[4],867 µM
same,EC50,[5],429 µM
same,EC50,HeLa cell line,91.4 µM
"CN1C(=O)N[C@H]2[C@@H]3NC(=O)c4cccn4[C@@H]3C[C@]21O [1p, 13-Debromo-agelastatin A]",loss of activity on removal of Br from C-13,[3]; compared with 1a,25 fold
same,"metabolism by cytochrome P450 enzymes, recovery from supernatant (LCMS)",[1],near quantitative recovery
same,"metabolism by cytochrome P450 enzymes, recovery from supernatant (LCMS)",[2],near quantitative recovery
"CN1C(=O)N[C@H]2[C@@H]3NC(=O)c4ccc(Br)n4[C@@H]3C[C@]21O [1a, (−)-Agelastatin A]",formation of glucuronides,[6],No formation of glucoronides was detected
same,"metabolism by cytochrome P450 enzymes, recovery from supernatant (LCMS)",[1],quantitative recovery
same,EC50,"CLL patient cells; read-out: EC50, CLL activity, range over the cell lines tested",0.11 to 0.31 µM
same,"IC50, growth of KB nasopharyngeal tumor cells",[7],0.5–1 μg mL^–1
same,EC50,CLL,0.06 to 0.1 µM
same,"metabolism by cytochrome P450 enzymes, recovery from supernatant (LCMS)",[2],quantitative recovery
same,nonspecific protein binding,[8],relatively low
same,formation of glucuronides,[9],No formation of glucoronides was detected
"CN1C(=O)N[C@H]2[C@@H]3NC(=O)c4ccc(I)n4[C@@H]3C[C@]21O [1g, 13-Debromo-13-iodo-agelastatin A]",in vitro activity against CLL patient cells,CLL patient cells,nanomolar
"CN1C(=O)N[C@H]2[C@@H]3NC(=O)c4ccc(C(F)(F)F)n4[C@@H]3C[C@]21O [1j, 13-Debromo-13-trifluoromethyl-agelastatin A]","metabolism by cytochrome P450 enzymes, recovery from supernatant (LCMS)",[1],quantitative recovery
same,in vitro activity against CLL patient cells,CLL patient cells,nanomolar
same,"recovery at 24 h, 50 μM",[10],65 to 90%
same,"metabolism by cytochrome P450 enzymes, recovery from supernatant (LCMS)",[2],quantitative recovery
same,nonspecific protein binding,[8],relatively low
"CN1C(=O)N[C@H]2[C@@H]3NC(=O)c4cc(Cl)c(Cl)n4[C@@H]3C[C@]21O [1e, 13-Debromo-13,14-dichloro-agelastatin A]",in vitro activity against CLL patient cells,CLL patient cells,nanomolar
O-(2′-Methoxyethyl)-agelastatin A [4c],EC50,[3],9.39 µM
same,EC50,[5],21.1 µM
"CN1C(=O)N[C@H]2[C@@H]3NC(=O)c4ccc(Cl)n4[C@@H]3C[C@]21O [1d, 13-Debromo-13-chloro-agelastatin A]",in vitro activity against CLL patient cells,CLL patient cells,nanomolar
